Measured values gathered from unrelated publications.
Protocols differ between the studies behind these lines.
Target: Tyrosine-protein kinase ABL2 (ABL2, Homo sapiens, UniProt P42684)

O=C(Nc1cnn(-c2csc(C(=O)NC3COC3)c2)c1)Nc1ccccc1Cl  remaining activity (enzyme activity; inhibitor; 5 µM): 92.7%
Cc1ccc(C(=O)Nc2ccc(CN3CCN(C)CC3)c(C(F)(F)F)c2)cc1C#Cc1cnc2cccnn12  remaining activity (enzyme activity; inhibitor; 23.5 nM): 3.2%
COc1cc2ncnc(Nc3ccc(Oc4ccccc4)c(C)c3C)c2cc1OC  inhibition (enzyme activity; inhibitor; 1 µM): 6%
COc1cc(-c2cn(C3CCc4ccccc4N(CC(F)(F)F)C3=O)nn2)ccc1-n1ccc(C)n1 (stereo not shown)  remaining binding (cell-free assay; competition with immobilised ligand; 1 µM): 100%
CC(C)(C)c1nc2c(s1)c1nc(N)ncc1c1ccc(NS(=O)(=O)c3c(F)cccc3F)c(F)c12  remaining activity (enzyme activity; inhibitor; radiometric; 1 µM): 99%
CC(=O)N1CCC(c2ccc(C(=O)NC3=NCCN3)cc2C(F)(F)F)CC1  remaining binding (cell-free assay; competition with immobilised ligand; 1 µM): 100%
O=C1NC(=O)c2cc(Nc3ccc(F)cc3)c(Nc3ccc(F)cc3)cc21  remaining signal (cell-free assay; 0.5 µM): 89.6%
O=C1NC(c2ccccn2)Sc2ccccc21 (stereo not shown)  remaining binding (cell-free assay; competition with immobilised ligand; 1 µM): 85%
Clc1ccc(Nc2nnc(Cc3ccncc3)c3ccccc23)cc1  remaining signal (cell-free assay; 0.5 µM): 101%
CCCS(=O)(=O)Nc1ccc(F)c(C(=O)c2c[nH]c3ncc(-c4ccc(Cl)cc4)cc23)c1F  inhibition (enzyme activity; inhibitor; 1 µM): < 20%
Cc1cc(NC(=O)c2cccc(S(F)(F)(F)(F)F)c2)cc(-n2ccn3nc(-c4cccnc4)cc23)c1  remaining binding (cell-free assay; competition with immobilised ligand; 1 µM): 100%
COc1cc(Cl)c(C(=O)N[C@@H](CN[C@H]2CC[C@@H](N)CC2)Cc2ccc(C#N)cc2)cc1-c1ccc(CN[C@H](C)c2ccc(C)cc2)o1  remaining activity (enzyme activity; inhibitor; 1 µM): 87%
Cc1ccc(Nc2nccc(N(C)c3ccc4c(C)n(C)nc4c3)n2)cc1S(N)(=O)=O  inhibition (enzyme activity; inhibitor; 0.3 µM): 24%
Cc1nc(N2CC[C@@H](O)C2)ncc1-c1cc(C(F)(F)F)cc2[nH]ncc12  remaining binding (binding; competition with immobilised ligand; 1 µM): 60%
Nc1ncnc2occ(-c3ccc(NC(=O)Nc4cc(C(F)(F)F)ccc4F)cc3)c12  remaining signal (cell-free assay; inhibitor; 20 µM): 0.65%
CNC(=O)c1cc(Oc2ccc(NC(=O)Nc3ccc(Cl)c(C(F)(F)F)c3)cc2)ccn1  inhibition (enzyme activity; inhibitor; 10 µM): 48%
CNc1cccc2cc(C(=O)Nc3ccc(C(=O)O)cc3)c(=O)[nH]c12  inhibition (enzyme activity; inhibitor; 10 µM): -3.6%
Cc1ccc(NC(=O)c2ccc(C)c(C(F)(F)F)c2)cc1C#Cc1nn(C2CCC(O)CC2)c2ncnc(N)c12 (stereo not shown)  remaining signal (cell-free assay; 10 µM): 0%
Cc1c(NC(=O)c2cc(C(N)=O)nc3cc(F)ccc23)c(C(F)(F)F)nn1Cc1ccc(C(C)(C)C)cc1  remaining binding (cell-free assay; competition with immobilised ligand; 1 µM): 87%
O=C(Nc1cnn(-c2csc(C(=O)NC3COC3)c2)c1)Nc1c(F)cccc1Cl  remaining activity (enzyme activity; inhibitor; 5 µM): 88.7%
Cc1nccc(COC(=O)N2C[C@@H]3[C@@H](CNC(=O)c4ccc5[nH]nnc5c4)[C@@H]3C2)n1  remaining binding (cell-free assay; competition with immobilised ligand; 1 µM): 90%
Cc1cc(NC(=O)c2cccc3cc(-c4cccc5[nH]nc(N)c45)ccc23)ccc1F  activity vs control (enzyme activity; inhibitor; 0.1 µM): 122%
